Bioassay records (PubChem BioAssay)
Plk1 PBD FP – Plk1 (human) PBD binding inhibition. Plk1 PBD phosphopeptide binding, fluorescence polarization. inhibition, %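 (tested at about 20 µM)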. 0.13% of 97,000 active. AID 693; in the data active = inhibition above about 34%, passing the limit was not always enough
Pyk2 oligo antag – antagonists of human Pyk2 oligomerization | Q14289 | Q293 cells, Pyk2 FERM NanoBiT luminescence; active compounds read low | z-score (the deposit names both 25 µM and 10 µM) | 0.83% of 99,000 active;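 active = Z-score of -3 or lower, scaled per plate to the spread of control and sample wells; inactive = z-score above -3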;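 also: negative z-score means lost luminescence so less FERM oligomerization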
HEK293 NFkB inh – inhibitors of the PMA/ionomycin-induced NF-kB reporter in HEK293 cells; HEK-293 NF-kB luciferase reporter, luminescence; inhibition, % at 3 µM; 0.21% of 62,000 active; AID 465;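 active = inhibition above the mean of all tested compounds plus 3 SD, cut at about 40% in these data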;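 also: 0% = stimulated DMSO wells and 100% = 10 µM reference inhibitor 5653914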
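System – HEK-293 cells with stable firefly luciferase reporter driven by four HIV NF-kB elements · Doses – one dose, 3 µM · Schedule – 1 h compound pre-incubation, 16 h PMA/ionomycin at 37 °C · Technique – luminescence from luciferase substrate reagent · Measure – percent inhibition normalized per plate to DMSO and reference-inhibitor controls · Replicates – tested once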
PLK1 kinase inh – PLK1 (human) kinase inhibition | inhibition, % at 10 µM | 0.53% of 97,000 active | P53350 | recombinant PLK1 kinase, TR-FRET peptide phosphorylation | AID 619;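 active = inhibition of 50% or more in the single-concentration screen; inactive = inhibition below 50%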;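 also: 0% = DMSO max control and 100% = H-89 dihydrochloride min control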
AP complement – alternative pathway complement inhibition, orthogonal assay; 0.08% of 62,000 active; Human serum alternative complement pathway, LPS-coated ELISA, C3 deposition; tested in compound mixtures; inhibition, % at 5 µM; AID 1235;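 active = inhibition above 30% in each of the two pooled mixtures holding the compound, so the lower value exceeds 30%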;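 also: 0% = serum in Mg-EGTA without compound and 100% = EDTA serum blank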
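Assay system: human serum alternative complement pathway, C3 deposition on LPS-coated wells; Dosing: 5 µM per compound in ten-compound mixtures; Detection: Anti-C3 ELISA, OD 450 nm; Buffer or medium: Mg2+-EGTA GVB++ buffer containing human serum at 1:15 dilution; Timing: 1 h at 37 °C; Replication: two different pools per compound.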
HePTP inh – human HePTP phosphatase inhibition; P35236; recombinant HePTP phosphatase activity, OD absorbance; inhibition, % at 20 µM; 0.64% of 110,000 active; in the data active = inhibition above about 50%;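 also: plate controls were vehicle for no effect and reference inhibitor for full effect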
Target sequence (P35236 whole entry, looked up): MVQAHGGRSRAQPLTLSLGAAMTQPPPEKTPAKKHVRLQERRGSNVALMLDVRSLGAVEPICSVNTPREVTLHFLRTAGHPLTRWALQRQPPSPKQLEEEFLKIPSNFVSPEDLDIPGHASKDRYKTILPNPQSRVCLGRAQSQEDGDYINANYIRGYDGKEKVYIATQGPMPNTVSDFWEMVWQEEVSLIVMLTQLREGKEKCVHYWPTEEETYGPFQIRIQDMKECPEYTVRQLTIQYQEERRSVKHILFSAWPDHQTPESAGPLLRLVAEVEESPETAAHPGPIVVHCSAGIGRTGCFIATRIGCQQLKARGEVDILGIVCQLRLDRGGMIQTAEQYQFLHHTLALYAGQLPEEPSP
* marks the source's active call; other numbers are inactive results; / = no result given. Shown are actives, neighbours in structure and some others; about 1.5% of the full set was active somewhere.

SMILES | Plk1 PBD FP | Pyk2 oligo antag | HEK293 NFkB inh | PLK1 kinase inh | AP complement | HePTP inh
O=c1[nH]c(Nc2nc3ccccc3o2)nc2c1CCCC2 | 8.7 | -3.26* | -53.3 | -7.1 | -3.6 | 7.3
Cc1ccc(-c2c(C#N)c(N)n3c(nc4ccccc43)c2C#N)cc1 | -2.1 | -4.02* | / | -10.3 | / | /
S=C1NC(=S)/C(=C\c2ccc(-c3ccc(Br)cc3)o2)S1 | / | / | / | / | / | 92.8*
CCN(CC)CCn1c(SCc2ccccc2)nc2ccccc21 | / | / | / | / | / | -14.3
COc1ccccc1NC(=O)N(Cc1ccc2c(c1)OCO2)Cc1nc2ccccc2c(=O)[nH]1 | -1.1 | -4* | -3.1 | -6.1 | 30.1 | 1.6
COc1ccc(Cl)cc1C(=O)N1CCN(c2cccc(C)c2C)CC1 | / | / | / | / | / | -14.5
CN1CCN(Cn2c(O)c(N=NC(=O)c3ccccc3)c3ccccc32)CC1 | / | / | / | / | / | -0.9
Cc1cc(-c2ccc(/C=c3\sc4nc5cc(Br)cnc5n4c3=O)o2)c(C)c([N+](=O)[O-])c1 | / | / | / | / | / | 7.7
CCN(CC)CCCn1c(C)cc2c(c1=O)C(c1cccc(Cl)c1)C(C#N)=C(N)O2 (centres undefined) | 46.5* | 1.59 | / | -4.6 | / | 8.5
Cc1ccc(-c2n[nH]c3nc(C)cc(=O)n23)cc1 | / | / | / | / | / | 1.3
COc1ccc(OC)c(/C=C2\C(=O)N(c3ccc(S(N)(=O)=O)cc3)N=C2C)c1 | / | / | / | / | / | 67.7*
Cc1ccc(/C(O)=C(\C#N)c2nc3ccccc3[nH]2)cc1 | / | / | / | / | / | 3.3
COc1ccc(Cn2nnnc2C(c2ccccc2)N2CCN(C3CCCC3)CC2)cc1 (centres undefined) | / | 0.16 | -0.4 | / | 7.8 | -1.1
CCN(CC)c1ccc(C2NCC(c3ccc([N+](=O)[O-])cc3)O2)cc1 (centres undefined) | -14.4 | -3.16* | / | -10.4 | / | /
O=C(CN1C(=O)c2cccc3cccc(c23)C1=O)N1CCCC1 | / | / | / | / | / | 1.2
COC(=O)C1=C(C(=O)OC)SC(=C2C(=S)C(C)(C)N(C(=O)CN3C(=O)CCC3=O)c3ccccc32)S1 | / | / | / | / | / | 18.1
COc1cccc(OCCCNC(C)(C)C)c1 | / | / | / | / | / | 9.8
Cc1ccccc1NC(=O)c1c(NC(=O)c2ccccc2C)sc2c1CCCCC2 | / | / | / | / | / | 5.0
CCCOc1cccc(C(=O)Nc2ccc(OC(F)(F)F)cc2)c1 | / | / | / | / | / | -11.9
CCCOc1ccccc1C1NC(=O)NC(C)=C1C(=O)OCc1ccccc1 (centres undefined) | 6.3 | -2.54 | / | -8.3 | / | /
COc1ccc(N2C(=O)/C(=C\c3ccc(O)c([N+](=O)[O-])c3)SC2=S)cc1 | / | / | / | / | / | -0.8
O=c1c2cn[nH]c2nc(SCc2ccc3c(c2)OCCO3)n1-c1ccccc1 | 15.9 | -3.7* | 8.3 | 12.8 | -1.4 | -7.2
C=CCn1c(SCC(=O)Nc2sccc2C(N)=O)nc2ccccc2c1=O | 13.5 | -2.59 | / | -11.2 | / | /
CCN(CC)CCCNC(=O)c1cn(C)c2ccc(S(=O)(=O)N(C)C)cc2c1=O | / | / | 9.5 | / | 4.3 | 7.7
CC(=O)Nc1c(C)ccc2c1C(C)CC21CCCC1 (centres undefined) | / | / | / | / | / | 104.2*
SMILES | Plk1 PBD FP | Pyk2 oligo antag | HEK293 NFkB inh | PLK1 kinase inh | AP complement | HePTP inh
O=C(CC1S/C(=N\N=C\c2cccs2)NC1=O)Nc1ccc(C(=O)O)cc1 (centres undefined) | / | / | / | / | / | 89.7*
CCOC(=O)c1cnc2ccc(C)cc2c1Nc1ccc(N2CCOCC2)cc1 | -13.2 | -3.05* | / | -12.2 | / | /
CC(=O)Nc1ccc(NS(=O)(=O)c2c(C)cc(C)cc2C)cc1 | / | / | / | / | / | 100.6*
O=C(Nc1ccccc1N1CCOCC1)c1ccc2ccccc2n1 | -17.7 | -3.65* | 9.4 | -2.5 | 4.5 | 7.1
O=C(Nc1nc2c(Cl)ccc(Cl)c2s1)c1ccco1 | -4.4 | / | -1.0 | -10.9 | 23.0 | 4.5
COc1ccc(S(=O)(=O)N(CC(=O)NCc2ccco2)Cc2ccccc2)cc1OC | / | / | / | / | / | -10.5
COc1ccc(NC(=O)c2c(OC)cccc2OC)c(OC)c1 | 19.1 | -4.38* | 23.7 | -3.3 | 15.1 | 0.0
C/C(=N\N=C1\NC(=O)C(CC(=O)Nc2ccc(C(=O)O)cc2)S1)c1ccc([N+](=O)[O-])cc1 (centres undefined) | / | / | / | / | / | 93.7*
CCOC(=O)c1c(NC(=O)c2ccc(OC)cc2OC)sc2c1CCCCC2 | / | / | / | / | / | -7.1
O=C1NC(=S)NC(=O)C1=Cc1cc(Cl)c(OCc2ccc(C(=O)O)cc2)c(Cl)c1 | / | / | / | / | / | 103.6*
COc1ccccc1CN(Cc1nc2ccccc2c(=O)[nH]1)S(=O)(=O)c1ccc2ccccc2c1 | 1.7 | -3.02* | / | -11.5 | / | /
COc1cc(Br)c(/C=C2\C(=O)N(c3cccc(C(=O)O)c3)N=C2C)cc1OC | / | / | / | / | / | 77.2*
CCOC(=O)c1cnn(-c2c(Cc3ccccc3)c(C)nc3c(-c4ccccc4)c(C)nn23)c1N | -22.3 | -3.95* | / | -7.5 | / | /
Brc1ccc(C2=CC(c3cccs3)n3ncnc3N2)cc1 (centres undefined) | -122.8 | -3.51* | / | 19.3 | / | /
C=CCn1c(SCC(=O)Nc2sccc2C(N)=O)nc2ccc(Cl)cc2c1=O | -0.7 | -3.24* | / | -3.0 | / | /
Cc1cccc(C(=O)O/N=C(\N)c2ccncc2)c1 | / | / | / | / | / | 1.3
COc1ccc(C(c2nnnn2Cc2ccccc2)N2CCN(c3ccccc3)CC2)cc1 (centres undefined) | / | -3.82* | 9.4 | / | 14.7 | 2.7
Cc1[nH]nc(-c2ccc(OCc3cnn(-c4ccccc4)c3)cc2O)c1Oc1ccc(F)cc1 | 27.5 | -0.06 | / | -7.2 | / | /
CCOc1cc(N2CCOCC2)c(OCC)cc1N | / | / | / | / | / | 68.4*
CN1C(=O)c2c(sc3c2CC(C)(C)SC3)N2CCN=C12 | / | -0.41 | 17.2 | / | 35.4* | 2.1
Cn1c(=O)cc2c3c(c(Oc4ccccc4)ccc31)C(=O)c1ccccc1-2 | / | / | / | / | / | 1.4
CCOC(=O)C1CCCN(c2c(Nc3ccc(OCC)cc3)c(=O)c2=O)C1 (centres undefined) | -13.8 | / | / | -15.0 | / | /
COc1ccc(/C=C2\C(=O)N(c3c(Cl)cc(Cl)cc3Cl)N=C2NC(=O)c2cccc([N+](=O)[O-])c2)cc1 | / | -3.66* | / | / | / | /
COc1cc2c(cc1OC)C1=C(C#N)CN(CC(=O)O)CN1CC2 | 27.8 | / | 16.7 | 61.3* | 14.5 | 4.3
COc1cccc(C(=O)NCc2ccc3c(c2)OCO3)c1 | / | / | / | / | / | -2.7
SMILES | Plk1 PBD FP | Pyk2 oligo antag | HEK293 NFkB inh | PLK1 kinase inh | AP complement | HePTP inh
CCOC(=O)c1ccc(N2NC(=O)/C(=C/c3ccc(OC)c(Br)c3)C2=O)cc1 | / | / | / | / | / | 54.9*
COc1ccc(-n2c(SCC(=O)Nc3ccccc3C)nc(O)cc2=O)cc1 | / | / | / | / | / | -2.7
O=C(CC1S/C(=N\N=C\c2ccco2)NC1=O)Nc1ccc(C(=O)O)cc1 (centres undefined) | / | / | / | / | / | 100.7*
CCOC(=O)c1ccc(Nc2cc(C)nc(N3CCOCC3)n2)cc1 | -26.4 | -3.19* | 5.1 | -12.6 | 6.9 | -13.3
CCOC(=O)C1=C(C)NC(=O)NC1c1ccc(C)o1 (centres undefined) | 17.5 | / | 17.1 | 68.6* | 16.9 | -1.4
Cc1ccc(S(=O)(=O)Oc2ccc(Br)cc2/C=C2\SC(=S)NC2=O)cc1 | / | / | / | / | / | 5.5
O=C(NC(=S)Nc1ccc(-c2nc3cc(Cl)ccc3o2)cc1)c1ccccc1Cl | / | / | / | / | / | -1.4
CC(=O)c1ccc(NC(=O)c2cnn3ccccc23)cc1 | 14.2 | / | / | -11.8 | / | /
